Test results published in ChEMBL document CHEMBL3351966, “Structural manipulation on the catecholic fragment of dopamine D(1) receptor agonist 1-phenyl-N-methyl-benzazepines” (Eur J Med Chem, 2014).

Key:
[1] = biological target: D(1A) dopamine receptor (Homo sapiens, UniProt P21728); experiment: Displacement of [3H]SCH23390 from human dopamine D1 receptor expressed in HEK293 cell membranes by liquid scintillation counting based competition binding assay
In short: (§1)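 Competition binding on membranes from stably transfected cell lines ([…]), clones selected with G418. Buffer 50 mM Tris, 4 mM MgCl₂, pH 7.4 with 0.7 nM radioligand and increasing compound concentrations. Duplicate tubes incubated at 30 °C for 50 min, then rapid filtration through GF/B filters and cold-buffer wash. Compounds from 10^-1 M DMSO stock. Ki as mean of three to five experiments, racemates.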

[2] = biological target: D(2) dopamine receptor (Homo sapiens, UniProt P14416); experiment: Displacement of [3H]spiperone from human dopamine D2 receptor expressed in HEK293 cell membranes by liquid scintillation counting based competition binding assay; in short: as §1
[3] = biological target: 5-hydroxytryptamine receptor 2A (Homo sapiens, UniProt P28223); experiment: Displacement of [3H]ketanserin from human 5HT2A receptor expressed in HEK293 cell membranes by liquid scintillation counting based competition binding assay; in short: as §1
[4] = biological target: T1, 5-hydroxytryptamine receptor 1A (Rattus norvegicus, UniProt P19327); experiment: Displacement of [3H]8-OH-DPAT from rat 5HT1A receptor expressed in CHO cell membranes by liquid scintillation counting based competition binding assay; in short: as §1
T1 sequence (P19327 whole entry): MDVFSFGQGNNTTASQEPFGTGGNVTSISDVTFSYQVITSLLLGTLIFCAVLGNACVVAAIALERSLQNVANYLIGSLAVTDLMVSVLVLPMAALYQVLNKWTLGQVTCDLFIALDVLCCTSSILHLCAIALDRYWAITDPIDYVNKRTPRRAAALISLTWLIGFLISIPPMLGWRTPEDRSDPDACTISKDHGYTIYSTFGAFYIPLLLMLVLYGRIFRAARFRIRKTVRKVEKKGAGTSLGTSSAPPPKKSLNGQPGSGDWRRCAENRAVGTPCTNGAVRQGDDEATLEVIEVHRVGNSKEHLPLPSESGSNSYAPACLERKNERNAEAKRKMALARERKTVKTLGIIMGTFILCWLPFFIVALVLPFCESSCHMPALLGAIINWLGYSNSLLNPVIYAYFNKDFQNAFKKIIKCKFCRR

[5] = biological target: D(3) dopamine receptor (Homo sapiens, UniProt P35462); experiment: Displacement of [3H]spiperone from human dopamine D3 receptor expressed in HEK293 cell membranes by liquid scintillation counting based competition binding assay; in short: as §1
Sequence of D(3) dopamine receptor (P35462 whole entry): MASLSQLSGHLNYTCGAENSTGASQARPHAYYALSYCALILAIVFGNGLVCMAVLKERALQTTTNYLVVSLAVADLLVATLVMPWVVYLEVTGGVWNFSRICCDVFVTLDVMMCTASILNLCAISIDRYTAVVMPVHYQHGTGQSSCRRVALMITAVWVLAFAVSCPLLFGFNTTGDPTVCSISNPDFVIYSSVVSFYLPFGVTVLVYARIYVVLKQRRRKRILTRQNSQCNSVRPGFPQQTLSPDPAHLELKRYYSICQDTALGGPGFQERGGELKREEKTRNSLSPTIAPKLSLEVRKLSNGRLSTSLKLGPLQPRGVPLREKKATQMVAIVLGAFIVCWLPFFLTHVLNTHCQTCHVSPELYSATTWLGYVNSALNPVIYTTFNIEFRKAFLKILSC

Sequence of 5-hydroxytryptamine receptor 2A (P28223 whole entry): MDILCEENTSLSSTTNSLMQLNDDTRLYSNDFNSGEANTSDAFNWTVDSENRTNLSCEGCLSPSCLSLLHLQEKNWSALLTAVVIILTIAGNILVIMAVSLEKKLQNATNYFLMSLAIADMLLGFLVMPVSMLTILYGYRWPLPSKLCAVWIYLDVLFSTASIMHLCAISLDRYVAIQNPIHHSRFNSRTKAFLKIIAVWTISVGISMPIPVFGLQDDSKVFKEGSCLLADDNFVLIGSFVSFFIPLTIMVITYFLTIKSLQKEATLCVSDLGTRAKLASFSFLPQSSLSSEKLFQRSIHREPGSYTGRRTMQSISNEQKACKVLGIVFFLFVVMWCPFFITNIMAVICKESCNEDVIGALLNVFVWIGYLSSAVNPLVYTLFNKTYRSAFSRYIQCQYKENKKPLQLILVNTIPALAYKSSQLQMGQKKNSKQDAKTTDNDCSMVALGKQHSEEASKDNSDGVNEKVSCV
Sequence of D(1A) dopamine receptor (P21728 whole entry): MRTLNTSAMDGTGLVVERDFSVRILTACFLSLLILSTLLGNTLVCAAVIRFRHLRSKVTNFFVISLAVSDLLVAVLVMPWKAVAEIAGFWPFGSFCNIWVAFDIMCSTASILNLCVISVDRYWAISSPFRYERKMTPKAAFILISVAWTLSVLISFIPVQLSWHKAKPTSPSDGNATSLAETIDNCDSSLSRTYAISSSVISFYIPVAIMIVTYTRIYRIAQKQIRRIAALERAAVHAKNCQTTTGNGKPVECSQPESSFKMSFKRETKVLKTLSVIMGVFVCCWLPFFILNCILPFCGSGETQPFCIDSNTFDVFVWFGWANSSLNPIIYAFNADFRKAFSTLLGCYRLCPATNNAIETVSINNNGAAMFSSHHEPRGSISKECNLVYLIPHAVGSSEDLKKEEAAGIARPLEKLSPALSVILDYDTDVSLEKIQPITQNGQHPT
Sequence of D(2) dopamine receptor (P14416 whole entry): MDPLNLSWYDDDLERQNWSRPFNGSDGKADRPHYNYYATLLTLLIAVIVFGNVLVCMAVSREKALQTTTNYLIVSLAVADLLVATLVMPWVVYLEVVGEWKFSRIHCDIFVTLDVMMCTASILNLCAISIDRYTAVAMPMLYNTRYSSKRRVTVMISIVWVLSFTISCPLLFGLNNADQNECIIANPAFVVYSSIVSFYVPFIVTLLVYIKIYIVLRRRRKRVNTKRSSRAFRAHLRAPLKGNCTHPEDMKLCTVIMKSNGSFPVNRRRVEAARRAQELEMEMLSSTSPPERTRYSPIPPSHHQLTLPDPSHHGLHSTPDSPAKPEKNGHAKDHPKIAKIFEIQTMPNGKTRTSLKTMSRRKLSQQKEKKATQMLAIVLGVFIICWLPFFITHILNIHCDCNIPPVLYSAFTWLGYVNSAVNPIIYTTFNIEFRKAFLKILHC

Compound | Ki [1] [µM] | Ki [2] [µM] | Ki [3] [µM] | Ki [4] [µM] | Ki [5] [µM]
Cc1ccc(CNc2cc3c(cc2O)C(c2ccccc2)CN(C)CC3)cc1 (racemic) | 0.756 | > 1 | 0.862 | > 1 | 
CCN(CC)c1cc2c(cc1O)C(c1ccccc1)CN(C)CC2 (racemic) | > 1 | > 1 |  |  | > 1
CN1CCc2cc(-c3ccc(O)cc3)c(O)cc2C(c2ccccc2)C1 (racemic) | 0.349 | > 1 | 0.826 | > 1 | 
CN1CCc2cc(NCc3ccccc3)c(O)cc2C(c2ccccc2)C1 (racemic) | 0.665 | > 1 | 0.00452 | > 1 | > 1
CN1CCc2cc(O)c(N)cc2C(c2ccccc2)C1 (racemic) | 0.351 | > 1 | > 1 | > 1 | > 1
CN1CCc2cc(O)ccc2C(c2ccccc2)C1 (racemic) | > 1 | > 1 |  |  | > 1
CN1CCc2ccc(N)cc2C(c2ccccc2)C1 (racemic) | 0.583 | > 1 |  |  | > 1
CN1CCc2cc(-c3ccc4ccccc4c3)c(O)cc2C(c2ccccc2)C1 (racemic) | > 1 | > 1 |  |  | 
Cc1ccccc1-c1cc2c(cc1O)C(c1ccccc1)CN(C)CC2 (racemic) | 0.912 | > 1 |  |  | 
CN1CCc2cc3c(cc2C(c2ccccc2)C1)NC(=O)CO3 (racemic) | > 1 | > 1 |  |  | 
Cc1cccc(CNc2cc3c(cc2O)C(c2ccccc2)CN(C)CC3)c1 (racemic) | 0.37 | > 1 | 0.00995 | > 1 | 
CN1CCc2cc(N)c(O)cc2C(c2ccccc2)C1 (racemic) | 0.334 | > 1 | > 1 | > 1 | > 1
Cc1ccccc1CNc1cc2c(cc1O)C(c1ccccc1)CN(C)CC2 (racemic) | 0.292 | > 1 | 0.192 | > 1 | 
Cc1ccc(-c2cc3c(cc2O)C(c2ccccc2)CN(C)CC3)cc1 (racemic) | > 1 | > 1 |  |  | > 1
CN1CCc2ccc(O)cc2C(c2ccccc2)C1 (racemic) | 0.207 | > 1 | 0.133 | > 1 | > 1
CN1CCc2cc(NCc3cccc(Cl)c3)c(O)cc2C(c2ccccc2)C1 (racemic) | 0.277 | > 1 | 0.0103 | 0.479 | 
CNc1ccc2c(c1)C(c1ccccc1)CN(C)CC2 (racemic) | > 1 | > 1 |  |  | 
CN1CCc2cc(-n3cccc3)c(O)cc2C(c2ccccc2)C1 (racemic) | > 1 | > 1 |  |  | 
CC(=O)Nc1cc2c(cc1O)C(c1ccccc1)CN(C)CC2 (racemic) | > 1 | > 1 |  |  | 
CN1CCc2cc(O)c(CO)cc2C(c2ccccc2)C1 (racemic) | > 1 | > 1 |  |  | > 1
CN1CCc2ccc(N(C)C)cc2C(c2ccccc2)C1 (racemic) | > 1 | > 1 |  |  | 
CN1CCN(c2nc3cc4c(cc3o2)CCN(C)CC4c2ccccc2)CC1 (racemic) | > 1 | > 1 |  |  | 
Cc1cccc(-c2cc3c(cc2O)C(c2ccccc2)CN(C)CC3)c1 (racemic) | 0.216 | > 1 | 0.163 | > 1 | > 1
CN1CCc2cc(O)c(CN)cc2C(c2ccccc2)C1 (racemic) | > 1 | > 1 |  |  | > 1
CN1CCc2cc3oc(=O)[nH]c3cc2C(c2ccccc2)C1 (racemic) | > 1 | > 1 |  |  | 
CN1CCc2cc3ocnc3cc2C(c2ccccc2)C1 (racemic) | > 1 | > 1 |  |  | 
CN1CCc2cc(N)ccc2C(c2ccccc2)C1 (racemic) | > 1 | > 1 |  |  | > 1
